Results published in ChEMBL document CHEMBL5724801, “EUbOPEN Chemogenomics Library - Multiplex” (2024).
“And” between values parts separate entries of the source, which are not always exact repeats. Equal values may be shown once.

Assays:
[1] = tested on: U2OS; experiment: Multiplex assay against U2OS; format: toxicity, cell-based; conditions: human
In short: (§1)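 At seeding, live cells were stained with Hoechst33342, BioTracker Green Microtubule Cytoskeleton Dye, MitoTracker Red and Annexin V Alexa Fluor 680. After compound addition they were imaged on a CQ1 microscope at 37°C and 5% CO2, and CellPathfinder machine-learning gating sorted them into Hoechst high-intensity objects or normal cells, with normal cells further split into healthy, pyknosed or fragmented nuclei and pyknosed cells into mitotic or apoptotic. Tubulin, mitochondrial-mass and membrane-permeability phenotypes are given as per cents of cells with healthy nuclei.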

[2] = tested on: HEK-293T; experiment: Multiplex assay against HEK293T; format: toxicity, cell-based; conditions: human; in short: as §1
[3] = 12 h, 1 µM, compound concentration 1 uM
[4] = 12 h, 10 µM, compound concentration 10 uM
[5] = 24 h, 1 µM, compound concentration 1 uM
[6] = 24 h, 10 µM, compound concentration 10 uM
[7] = 48 h, 1 µM, compound concentration 1 uM
[8] = 48 h, 10 µM, compound concentration 10 uM

N[C@](CC1c2ccccc2Oc2ccccc21)(C(=O)O)[C@H]1C[C@@H]1C(=O)O
Population Apoptotic (%) [1, 3]: 80% and 72% | Population Fragmented Nuclei (%) [1, 3]: 22% and 10% | Population Healthy Nuclei (%) [1, 3]: 67% and 79% | Population Hoechst High Intensity Objects (%) [1, 3]: 1% | Population Membrane Permeable-Phenotype (%) [1, 3]: 6% and 1% | Population Mitochondria Different-Phenotype (%) [1, 3]: 2% and 8% | Population Mitotic Cells (%) [1, 3]: 20% and 27% | Population Normal (%) [1, 3]: 98% | Population Pyknosed Nuclei (%) [1, 3]: 9% | Population Tubulin-Different-Phenotype (%) [1, 3]: 4% and 3% | Total Cell Count [1, 3]: 218 and 114 | Population Apoptotic (%) [1, 4]: 84% and 83% | Population Fragmented Nuclei (%) [1, 4]: 18% and 19% | Population Healthy Nuclei (%) [1, 4]: 72% and 76% | Population Hoechst High Intensity Objects (%) [1, 4]: 3% and 0% | Population Membrane Permeable-Phenotype (%) [1, 4]: 5% and 7% | Population Mitochondria Different-Phenotype (%) [1, 4]: 3% and 0% | Population Mitotic Cells (%) [1, 4]: 16% | Population Normal (%) [1, 4]: 96% and 100% | Population Pyknosed Nuclei (%) [1, 4]: 8% and 4% | Population Tubulin-Different-Phenotype (%) [1, 4]: 2% | Total Cell Count [1, 4]: 295 and 141 | Population Apoptotic (%) [1, 5]: 78% and 63% | Population Fragmented Nuclei (%) [1, 5]: 20% and 14% | Population Healthy Nuclei (%) [1, 5]: 70% and 77% | Population Hoechst High Intensity Objects (%) [1, 5]: 1% and 0% | Population Membrane Permeable-Phenotype (%) [1, 5]: 1% and 4% | Population Mitochondria Different-Phenotype (%) [1, 5]: 1% and 5% | Population Mitotic Cells (%) [1, 5]: 21% and 36% | Population Normal (%) [1, 5]: 98% and 99% | Population Pyknosed Nuclei (%) [1, 5]: 8% | Population Tubulin-Different-Phenotype (%) [1, 5]: 1% and 2% | Total Cell Count [1, 5]: 272 and 137 | Population Apoptotic (%) [1, 6]: 80% and 81% | Population Fragmented Nuclei (%) [1, 6]: 13% and 15% | Population Healthy Nuclei (%) [1, 6]: 79% and 77% | Population Hoechst High Intensity Objects (%) [1, 6]: 3% and 0% | Population Membrane Permeable-Phenotype (%) [1, 6]: 3% and 8% | Population Mitochondria Different-Phenotype (%) [1, 6]: 3% and 1% | Population Mitotic Cells (%) [1, 6]: 20% and 18% | Population Normal (%) [1, 6]: 96% and 99% | Population Pyknosed Nuclei (%) [1, 6]: 7% and 6% | Population Tubulin-Different-Phenotype (%) [1, 6]: 1% and 3% | Total Cell Count [1, 6]: 365 and 164 | Population Apoptotic (%) [1, 7]: 89% and 85% | Population Fragmented Nuclei (%) [1, 7]: 14% and 16% | Population Healthy Nuclei (%) [1, 7]: 75% and 72% | Population Hoechst High Intensity Objects (%) [1, 7]: 2% and 1% | Population Membrane Permeable-Phenotype (%) [1, 7]: 3% and 5% | Population Mitochondria Different-Phenotype (%) [1, 7]: 1% and 3% | Population Mitotic Cells (%) [1, 7]: 10% and 15% | Population Normal (%) [1, 7]: 97% and 98% | Population Pyknosed Nuclei (%) [1, 7]: 9% and 10% | Population Tubulin-Different-Phenotype (%) [1, 7]: 1% and 4% | Total Cell Count [1, 7]: 403 and 190 | Population Apoptotic (%) [1, 8]: 90% and 81% | Population Fragmented Nuclei (%) [1, 8]: 15% and 12% | Population Healthy Nuclei (%) [1, 8]: 77% and 78% | Population Hoechst High Intensity Objects (%) [1, 8]: 1% and 0% | Population Membrane Permeable-Phenotype (%) [1, 8]: 4% and 7% | Population Mitochondria Different-Phenotype (%) [1, 8]: 3% and 1% | Population Mitotic Cells (%) [1, 8]: 10% and 18% | Population Normal (%) [1, 8]: 98% and 100% | Population Pyknosed Nuclei (%) [1, 8]: 7% and 9% | Population Tubulin-Different-Phenotype (%) [1, 8]: 2% and 3% | Total Cell Count [1, 8]: 554 and 238 | Population Apoptotic (%) [2, 3]: 38% and 54% | Population Fragmented Nuclei (%) [2, 3]: 6% and 7% | Population Healthy Nuclei (%) [2, 3]: 83% and 79% | Population Hoechst High Intensity Objects (%) [2, 3]: 7% and 5% | Population Membrane Permeable-Phenotype (%) [2, 3]: 0% | Population Mitochondria Different-Phenotype (%) [2, 3]: 43% and 58% | Population Mitotic Cells (%) [2, 3]: 61% and 45% | Population Normal (%) [2, 3]: 92% and 94% | Population Pyknosed Nuclei (%) [2, 3]: 10% and 12% | Population Tubulin-Different-Phenotype (%) [2, 3]: 27% and 25% | Total Cell Count [2, 3]: 447 and 270 | Population Apoptotic (%) [2, 4]: 32% | Population Fragmented Nuclei (%) [2, 4]: 9% and 4% | Population Healthy Nuclei (%) [2, 4]: 78% and 81% | Population Hoechst High Intensity Objects (%) [2, 4]: 8% and 7% | Population Membrane Permeable-Phenotype (%) [2, 4]: 0% | Population Mitochondria Different-Phenotype (%) [2, 4]: 40% and 66% | Population Mitotic Cells (%) [2, 4]: 67% | Population Normal (%) [2, 4]: 91% and 92% | Population Pyknosed Nuclei (%) [2, 4]: 12% and 13% | Population Tubulin-Different-Phenotype (%) [2, 4]: 23% and 31% | Total Cell Count [2, 4]: 381 and 382 | Population Apoptotic (%) [2, 5]: 21% and 38% | Population Fragmented Nuclei (%) [2, 5]: 8% and 9% | Population Healthy Nuclei (%) [2, 5]: 81% and 84% | Population Hoechst High Intensity Objects (%) [2, 5]: 3% and 5% | Population Membrane Permeable-Phenotype (%) [2, 5]: 1% and 0% | Population Mitochondria Different-Phenotype (%) [2, 5]: 24% and 30% | Population Mitotic Cells (%) [2, 5]: 78% and 61% | Population Normal (%) [2, 5]: 96% and 94% | Population Pyknosed Nuclei (%) [2, 5]: 10% and 6% | Population Tubulin-Different-Phenotype (%) [2, 5]: 15% and 16% | Total Cell Count [2, 5]: 629 and 368
